Assay results from ChEMBL document CHEMBL4334486 (J Med Chem, 2019).
The source made the active and inactive calls. The rule behind the calls is not given here.

Key:
Pseudomonas aeruginosa [1] = assay: Antimicrobial activity against Pseudomonas aeruginosa PAO1 assessed as inhibition of planktonic cells growth at >0.15 uM incubated for 24 to 25 hrs; type: functional, organism-based
Procedure, shortened: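 PAO1 inoculum from overnight LB culture, washed in 0.25% (w/v) nutrient broth no. 2, normalized to OD600 1 and added to the same broth containing the test compound. Incubation was 24−25 h at 37 °C in a humid environment. Planktonic growth was read from the supernatant: it was regrown in LB at 37 °C for 7−8 h and OD600 was compared with no-supernatant, or CFU were plated on LB agar.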

Pseudomonas aeruginosa [2] = assay: Antimicrobial activity against Pseudomonas aeruginosa PAO1 assessed as inhibition of bacterial growth under Mueller-Hinton conditions without iron supplementation; type: functional
Procedure, shortened: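 Ciprofloxacin and deferoxamine serve as controls. MIC is taken as the highest dilution with visually clear wells.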

Pseudomonas aeruginosa [3] = assay: Antimicrobial activity against siderophore-producing Pseudomonas aeruginosa PAO1 assessed as inhibition of bacterial growth at 0.125 to 128 ug/mL under iron-supplemented succinate minimal medium in the presence of 50 uM of FeCl3; type: functional, organism-based
Procedure, shortened: (§1)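 Succinate minimal medium with FeCl3 at 8 μg/mL (50 μM), inoculated with the strain at 0.5 McFarland. Compound is added from 2-fold DMSO dilutions; DMSO alone is the growth control. Incubation is 24 h. OD600 gives growth, with cell-free baselines. Runs are at least duplicate, mean + SD; Mann−Whitney test, p<0.05.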

Pseudomonas aeruginosa [4] = assay: Antimicrobial activity against siderophore-deficient Pseudomonas aeruginosa PAD07 in siderophore-deficient PAD07 assessed as inhibition of bacterial growth at 0.0625 to 128 ug/mL incubated for 24 hrs under iron-supplemented succinate minimal medium in the presence of 50 uM of FeCl3; type: functional, organism-based; procedure, shortened: as §1
Pseudomonas aeruginosa [5] = assay: Induction of fluorescent pyoverdine-1 siderophore production in siderophore-producing Pseudomonas aeruginosa PAO1 at 0.125 to 128 ug/mL incubated for 24 hrs under iron-supplemented succinate minimal medium in the presence of 50 uM of FeCl3; type: functional, organism-based
Procedure, shortened: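 PAO1 in succinate minimal medium with 8 μg/mL (50 μM) FeCl3, compound from DMSO dilutions. Plates are incubated 24 h at 35 °C. Iron-free pyoverdine is read by absorbance at 405 nm and by fluorescence (excitation 400 nm, emission 447 nm), with cell-free baselines. Runs are in duplicate at least twice, mean + SD.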

[6] = molecular target: Fucose-binding lectin PA-IIL (Pseudomonas aeruginosa (strain ATCC 15692 / DSM 22644 / CIP 104116 / JCM14847 / LMG 12228 / 1C / PRS 101 / PAO1), UniProt Q9HYN5); assay: Inhibition of Pseudomonas aeruginosa LecB by fluorescence polarization assay
[7] = molecular target: Fucose-binding lectin PA-IIL (Pseudomonas aeruginosa (strain ATCC 15692 / DSM 22644 / CIP 104116 / JCM14847 / LMG 12228 / 1C / PRS 101 / PAO1)) (UniProt Q9HYN5); assay: Potency index, ratio of IC50 for Me-alpha-L-fucoside to IC50 for test compound for inhibition of Pseudomonas aeruginosa LecB by fluorescence polarization assay
Pseudomonas aeruginosa [8] = assay: Antibiofilm activity against Pseudomonas aeruginosa PAO1 assessed as inhibition of biofilm formation incubated for 24 to 25 hrs at 50 uM by WST8 dye based Diggle-protocol method relative to control; type: functional
Procedure, shortened: (§2)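 Modified Diggle microtiter method. Medium is 0.25% (w/v) nutrient broth no. 2 containing compound. PAO1 is grown overnight in LB, washed, and inoculated normalized to OD600 of 1. Plates are incubated humid for 24−25 h at 37 °C and washed twice with water. Wells are then stained for 3 h at 37 °C with 0.5 mM WST-8 plus 20 μM phenazine ethosulfate. Supernatant absorbance is read at 450 nm to give viable biofilm cells.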

Pseudomonas aeruginosa [9] = assay: Antibiofilm activity against Pseudomonas aeruginosa PAO1 assessed as inhibition of biofilm formation incubated for 8 hrs at 20 uM by crystal violet based O'Toole method relative to control; type: functional; details: PAO1, 8 h
Procedure, shortened: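 O'Toole biofilm assay. PAO1 is grown in M63 minimal medium with 0.4% arginine and 1 mM MgSO4. Compound at 20 μM, or an equal volume of water as vehicle control, is added at inoculation. Incubation is 8 h at 37 °C. Growth is read at 550 nm on removed medium. Biofilm is stained with 0.1% crystal violet and quantified.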

[10] = Toxicity in human CFBEdeltaF cells isolated from CF patient at 20 uM incubated for 24 hrs by LDH assay; type: cell-based
Procedure, shortened: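 CF bronchial epithelial CFBEΔF monolayers are treated with compound at 20 μM (water vehicle control) for 24 h. Cytotoxicity is measured as LDH released into the medium. Triton is the lysis reference.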

Pseudomonas aeruginosa [11] = assay: Antibiofilm activity against Pseudomonas aeruginosa PAO1 assessed as inhibition of biofilm formation incubated for 8 hrs at 20 uM by crystal violet based O'Toole method relative to control
[12] = molecular target: Fucose-binding lectin PA-IIL (Pseudomonas aeruginosa (strain ATCC 15692 / DSM 22644 / CIP 104116 / JCM14847 / LMG 12228 / 1C / PRS 101 / PAO1)) (UniProt Q9HYN5); assay: Potency index, ratio of IC50 for Me-alpha-D-mannoside to IC50 for test compound for inhibition of Pseudomonas aeruginosa LecB by fluorescence polarization assay
Pseudomonas aeruginosa [13] = assay: Antibiofilm activity against Pseudomonas aeruginosa PAO1 assessed as inhibition of biofilm formation incubated for 24 to 25 hrs at 20 uM by WST8 dye based Diggle-protocol method relative to control; type: functional; procedure, shortened: as §2
Pseudomonas aeruginosa [14] = assay: Antibiofilm activity against Pseudomonas aeruginosa PAO1 assessed as inhibition of biofilm formation incubated for 24 to 25 hrs at 20 uM in presence of sub-inhibitory concentration of tobramycin by WST8 dye based Diggle-protocol method relative to control; type: functional, organism-based
Procedure, shortened: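 Diggle WST-8 biofilm method. PAO1 in 0.25% nutrient broth is exposed to compound at 20 μM mixed with tobramycin at 0.1 μM (subinhibitory). Incubation is 24−25 h at 37 °C. Washed wells are stained 3 h with 0.5 mM WST-8 and 20 μM phenazine ethosulfate. A450 of the supernatant is read.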

Pseudomonas aeruginosa [15] = assay: Toxicity in Pseudomonas aeruginosa PAO1 incubated for 24 to 25 hrs at 20 uM in presence of sub-inhibitory concentration of tobramycin by WST8 dye based Diggle-protocol method relative to control; type: organism-based; details: in vivo

Sequence of Fucose-binding lectin PA-IIL (Q9HYN5 whole entry): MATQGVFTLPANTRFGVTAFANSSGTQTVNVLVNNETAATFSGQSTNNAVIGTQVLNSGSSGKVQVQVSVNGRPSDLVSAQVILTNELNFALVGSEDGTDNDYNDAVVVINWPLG
Sequence of Fucose-binding lectin PA-IIL (Pseudomonas aeruginosa (strain ATCC 15692 / DSM 22644 / CIP 104116 / JCM14847 / LMG 12228 / 1C / PRS 101 / PAO1)) (Q9HYN5 as listed by the source): as the sequence (Q9HYN5 whole entry) above

Compound | MIC (Pseudomonas aeruginosa [2]) | Activity (Pseudomonas aeruginosa [3]) | Activity (Pseudomonas aeruginosa [5]) | IC50 [6] | inhibition at 20 µM (Pseudomonas aeruginosa [9]) | Activity [10] | further results
NC[C@H]1O[C@H](O[C@H]2[C@H](O)[C@@H](O[C@H]3O[C@H](CO)[C@@H](O)[C@H](N)[C@H]3O)[C@H](N)C[C@@H]2N)[C@H](N)C[C@@H]1O | – | – | – | – | – | – | Activity (Pseudomonas aeruginosa [1]): Active
C[C@@H]1O[C@@H](OCc2cn(CCCCCC(=O)N(O)Cc3cn(CCCOc4c5cc(C(C)(C)C)cc4Cc4cc(C(C)(C)C)cc(c4OCCCn4cc(CN(O)C(=O)CCCCCn6cc(CO[C@@H]7O[C@@H](C)[C@@H](O)[C@@H](O)[C@@H]7O)nn6)nn4)Cc4cc(C(C)(C)C)cc(c4OCCCn4cc(CN(O)C(=O)CCCCCn6cc(CO[C@@H]7O[C@@H](C)[C@@H](O)[C@@H](O)[C@@H]7O)nn6)nn4)Cc4cc(C(C)(C)C)cc(c4OCCCn4cc(CN(O)C(=O)CCCCCn6cc(CO[C@@H]7O[C@@H](C)[C@@H](O)[C@@H](O)[C@@H]7O)nn6)nn4)C5)nn3)nn2)[C@@H](O)[C@H](O)[C@@H]1O | > 512 mg/L | inactive | Dose-dependent effect | 0.249 µM | 72% | Non-Toxic | Activity (Pseudomonas aeruginosa [4]): inactive; Ratio IC50 [7]: 3.37; inhibition (Pseudomonas aeruginosa [8]): inactive; inhibition (Pseudomonas aeruginosa [11]): inactive
O=C(CCCCCn1cc(CO[C@H]2O[C@H](CO)[C@@H](O)[C@H](O)[C@@H]2O)nn1)NOCc1ccccc1 | – | – | – | 146 µM | – | – | –
CC(C)(C)c1cc2c(OCCCn3cc(CN(O)C(=O)CCCCCn4cc(CO[C@H]5O[C@H](CO)[C@@H](O)[C@H](O)[C@@H]5O)nn4)nn3)c(c1)Cc1cc(C(C)(C)C)cc(c1OCCCn1cc(CN(O)C(=O)CCCCCn3cc(CO[C@H]4O[C@H](CO)[C@@H](O)[C@H](O)[C@@H]4O)nn3)nn1)Cc1cc(C(C)(C)C)cc(c1OCCCn1cc(CN(O)C(=O)CCCCCn3cc(CO[C@H]4O[C@H](CO)[C@@H](O)[C@H](O)[C@@H]4O)nn3)nn1)Cc1cc(C(C)(C)C)cc(c1OCCCn1cc(CN(O)C(=O)CCCCCn3cc(CO[C@H]4O[C@H](CO)[C@@H](O)[C@H](O)[C@@H]4O)nn3)nn1)C2 | > 512 mg/L | inactive | Dose-dependent effect | 0.664 µM | 84% | Non-Toxic | Ratio IC50 [12]: 236; inhibition at 50 µM (Pseudomonas aeruginosa [8]): 70%; inhibition at 20 µM (Pseudomonas aeruginosa [13]): 83%; inhibition (Pseudomonas aeruginosa [14]): Active; Activity (Pseudomonas aeruginosa [15]): Non-Toxic
CC(C)(C)c1cc2c(OCCCn3cc(CN(O)C(=O)CCCCCn4cc(CO[C@H]5O[C@H](CO)[C@@H](O)[C@H](O)[C@H]5O)nn4)nn3)c(c1)Cc1cc(C(C)(C)C)cc(c1OCCCn1cc(CN(O)C(=O)CCCCCn3cc(CO[C@H]4O[C@H](CO)[C@@H](O)[C@H](O)[C@H]4O)nn3)nn1)Cc1cc(C(C)(C)C)cc(c1OCCCn1cc(CN(O)C(=O)CCCCCn3cc(CO[C@H]4O[C@H](CO)[C@@H](O)[C@H](O)[C@H]4O)nn3)nn1)Cc1cc(C(C)(C)C)cc(c1OCCCn1cc(CN(O)C(=O)CCCCCn3cc(CO[C@H]4O[C@H](CO)[C@@H](O)[C@H](O)[C@H]4O)nn3)nn1)C2 | – | – | – | – | 92% | Non-Toxic | –
C[C@@H]1O[C@@H](OCc2cn(CCCCCC(=O)NOCc3ccccc3)nn2)[C@@H](O)[C@H](O)[C@@H]1O | – | – | – | 0.5 µM | – | – | –
